Compound activity as filed in PubChem BioAssay.
Compounds with a hit are over-represented: about 1.8% of the library has one in this group of screens.
EphB4 ephrin blk = blocks human EphB4 binding to ephrin-B2; inhibition, % at 7 µM; EphB4 LBD / TNYL-RAW-Alexa532 peptide, fluorescence polarization; actives 0.15% (n = 97,000); P54760;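 active = inhibition above the screen-wide mean inhibition plus 3 SD, cut at about 15% in these data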;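 note: 0% = DMSO wells and 100% = excess unlabeled TNYL-RAW peptide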
Target sequence (P54760 whole entry, looked up, the tested form may be a part): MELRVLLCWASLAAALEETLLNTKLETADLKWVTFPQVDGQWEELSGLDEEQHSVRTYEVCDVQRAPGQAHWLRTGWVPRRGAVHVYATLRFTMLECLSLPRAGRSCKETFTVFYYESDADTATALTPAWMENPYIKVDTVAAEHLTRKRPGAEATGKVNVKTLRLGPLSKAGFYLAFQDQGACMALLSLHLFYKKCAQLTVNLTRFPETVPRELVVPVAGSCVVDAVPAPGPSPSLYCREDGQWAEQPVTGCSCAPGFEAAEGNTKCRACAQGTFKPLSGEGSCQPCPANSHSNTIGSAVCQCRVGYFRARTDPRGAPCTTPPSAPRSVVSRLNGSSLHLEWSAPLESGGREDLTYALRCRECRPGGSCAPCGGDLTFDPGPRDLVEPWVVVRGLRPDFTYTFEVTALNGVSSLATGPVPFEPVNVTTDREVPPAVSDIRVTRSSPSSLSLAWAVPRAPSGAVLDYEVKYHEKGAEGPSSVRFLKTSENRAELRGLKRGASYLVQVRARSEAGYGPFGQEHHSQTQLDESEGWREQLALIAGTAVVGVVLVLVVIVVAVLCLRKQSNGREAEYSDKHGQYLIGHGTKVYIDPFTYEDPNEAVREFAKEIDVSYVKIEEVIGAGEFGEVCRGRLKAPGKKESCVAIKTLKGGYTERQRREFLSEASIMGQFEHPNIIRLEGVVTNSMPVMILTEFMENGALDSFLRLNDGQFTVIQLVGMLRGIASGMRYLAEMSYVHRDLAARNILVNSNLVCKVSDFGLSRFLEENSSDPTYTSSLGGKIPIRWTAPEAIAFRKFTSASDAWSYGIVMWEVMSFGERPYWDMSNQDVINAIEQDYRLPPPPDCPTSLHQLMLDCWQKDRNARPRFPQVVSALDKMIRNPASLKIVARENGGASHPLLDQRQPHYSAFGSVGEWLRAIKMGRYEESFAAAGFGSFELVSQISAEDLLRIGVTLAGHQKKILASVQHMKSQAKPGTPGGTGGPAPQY
LYP inh 2 = LYP (human) phosphatase inhibition; Q9Y2R2; recombinant LYP catalytic domain, DiFMUP fluorescence; inhibition, % at 2 µM; actives 0.21% (n = 96,000); AID 640;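 active = inhibition at 2 µM at or above a set limit, the screen mean plus 3 SD, cut at about 24% in these data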;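 note: 0% = DMSO with enzyme and 100% = enzyme fully blocked by orthovanadate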
LYP act = LYP (human) phosphatase activation | recombinant LYP, DiFMUP fluorescence; 0 = plate median, 100 = signal doubled | activation, % at 2 µM | actives 0.11% (n = 96,000) | AID 697;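 active = activation at 2 µM above a set limit, the mean plus 5 SD, cut at about 37% in these data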
PLK1 kinase inh = blocks human PLK1 kinase activity | inhibition, % at 10 µM | actives 0.53% (n = 97,000) | recombinant PLK1 kinase, TR-FRET peptide phosphorylation | AID 619;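 active = inhibition of 50% or more in the single-concentration screen; inactive = inhibition below 50%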;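 note: 0% = DMSO max control and 100% = H-89 dihydrochloride min control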
Rev-RRE block = inhibitors of HIV-1 Rev-RRE RNA interaction; Rev peptide-RRE RNA binding, FRET; P05866; actives 0.79% (n = 97,000); inhibition, % at 8 µM; AID 704;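 active = inhibition above the screen-wide mean plus 3 SD, cut at about 35% in these data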;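 note: 0% = median DMSO wells and 100% = median Neomycin B control wells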
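Material: labelled RRE RNA duplex and labelled Rev peptide / Buffer or medium: HEPES pH 7.5 salt buffer with EDTA / Compound dosing: single point, 8 µM final nominal compound concentration / Benchmarks: DMSO low control, neomycin B high control / Timing: 5 min preincubation and 15 min binding, 25 °C / Technique: FRET fluorescence readout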
Plk1 PBD FP = Plk1 (human) PBD binding inhibition | Plk1 PBD phosphopeptide binding, fluorescence polarization | inhibition, %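 (tested at about 20 µM)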 | actives 0.13% (n = 97,000); in the data active = inhibition above about 34%, passing the limit was not always enough
Starred values were filed as active, the others as inactive; · = no result given; [ ] = dose if it differs, or a comment.

SMILES	EphB4 ephrin blk	LYP inh 2	LYP act	PLK1 kinase inh	Rev-RRE block	Plk1 PBD FP
CCC(C)NC(=O)c1ccc(CS(=O)(=O)Cc2ccc(Cl)cc2)o1 (stereo not drawn)	2	-16	16	0	8	3
CCCn1c(Nc2ccc(Cl)cc2)nc2ccccc21	-2	38*	-35	-8	3	5
CCCCCCCCCCSc1n[nH]c(NC(C)=O)n1	3	2	-3	0	18	9
O=C(CCN1CCN(c2ccccc2)CC1)Nc1nccs1	5	5	-3	65*	5	-5
CC(/C=C/c1ccc2c(c1)OCO2)=N/NC(=O)CNc1ccc(C)cc1	0	-1	4	12	1	4
CC(=O)N1CCc2cc(C(=O)CN3CCN(c4cccc(Cl)c4)CC3)ccc21	-3	-2	-1	-8	1	-13
Cc1sc(NC(=S)NC(=O)C(C)(C)C)c(C(N)=O)c1C	-4	-4	6	-13	4	-19
CC1(C)Cc2c(C#N)c(N3CCN(C(=O)c4ccccc4Cl)CC3)nc(-c3ccco3)c2CS1	-2	22	-20	-19	51*	-12
CN1C(=O)/C(=C/c2ccccc2OCc2cccc(F)c2)NC1=S	5	11	-5	-4	-2	11
CCN(CC)c1ccc2cc(-c3nnc(-c4ccc(Br)cc4)o3)c(=O)oc2c1	-3	19	-19	-27	140*[fluorescence artefact?]	-117
Cc1cccc(/C=C/C(=O)c2cc(Br)ccc(=O)c2O)c1	2	-4	1	-14	37*	-19
CC(=O)c1c(N2CCN(c3cccc(Cl)c3)CC2)nc(=S)n(-c2ccccc2)c1C	-2	-2	-3	0	11	12
CN(C)c1ccc(N=Cc2nc(-c3ccccc3)oc2O)cc1	4	16	-16	-8	69*[fluorescence artefact?]	-36
Cc1nnc(NC(=O)c2ccc3c(c2)C(=O)N(CC2CCCO2)C3=O)s1 (stereo not drawn)	-1	2	-7	1	3	-13
O=C(CN1CCN(c2ccccc2)CC1)Nc1nccs1	4	-13	12	-6	8	24
CC1(C)Cc2c(sc3c2C2=NCCN2C=N3)CO1	1	-4	6	57*	13	11
CCn1c(SCc2nc(-c3cccs3)no2)nnc1-c1c[nH]c2ccccc12	-1	9	-12	-6	7	14
COc1cc(-c2nnc(COC(=O)c3c4c(nc5ccccc35)CCCC4)o2)cc(OC)c1OC	-9	2	3	-17	-6	-19
Cn1cccc1C(=O)Nc1nc(-c2ccccn2)cs1	-10	2	-2	-4	-2	-13
CC1CN(Cc2nc3c(c(=O)[nH]c(=O)n3C)n2CC(N)=O)CC(C)O1 (stereo not drawn)	-7	-4	4	51*	-1	8
CC(=O)Nc1cccc(NC(=O)CCn2cnc3cc(C)c(C)cc32)c1	-6	25*	-25	-8	2	-11
CCOC(=O)Cc1csc(NC(=O)c2sc3nc4c(C)cc(C)cc4cc3c2N)n1	-2	7	-2	-19	107*[fluorescence artefact?]	-48
Cc1ccc(NC(=O)CCn2cnc3cc(C)c(C)cc32)cc1	-2	-17	11	-6	3	-14
Cc1ccc(-c2ccc(C(=O)O)[nH]2)cc1	16*	-4	4	-4	13	16
CCOC(=O)c1ccc(N2CC(O)=C(c3nc4ccccc4c(=O)[nH]3)C2=N)cc1	3	1	-8	-8	68*	-14
SMILES	EphB4 ephrin blk	LYP inh 2	LYP act	PLK1 kinase inh	Rev-RRE block	Plk1 PBD FP
O=C(OCC#CCSc1nnc(-c2ccncc2)o1)c1cccs1	-6	-1	5	54*	-8	-11
Oc1oc(-c2ccccc2)nc1C=Nc1ccccc1	3	-3	6	-13	3	-14
Cc1cc([N+](=O)[O-])nn1CC(=O)NNC(=S)Nc1ccc([N+](=O)[O-])cc1	-7	35*	-33	-8	-2	21
CN1CC=C2C(C#N)=C(N)C(C#N)(C#N)[C@H](c3cccs3)[C@H]2C1	1	-9	1	2	58*	-8
Cn1cccc1P(=O)(c1cccn1C)c1cccn1C	2	0	-1	-5	2	-15
CCCCN1C(=O)C2(NNc3ccccc3O2)c2ccccc21 (stereo not drawn)	2	8	-6	-14	73*	-26
COC(=O)c1ccc(-c2sc3nc(N4CCOCC4)c4c(c3c2N)CCCC4)o1	-1	-6	2	-5	85*	-34
Cn1c(C(=O)OC(C(=O)NCc2ccco2)c2ccncc2)cc2sccc21 (stereo not drawn)	-2	0	2	-6	4	-2
COc1ccc(S(=O)(=O)Cc2ccc(C(=O)N3CCCC3)o2)cc1	1	4	-6	-8	5	19
O=c1cc(-c2cccs2)oc2ccc(Cl)cc12	-1	6	-4	-2	4	-9
Clc1ccccc1-c1nc(-c2cccnc2)no1	6	-4	4	-10	6	14
CCOc1ccc(N2C(=O)CS/C2=C(\C(Cl)=C(Cl)Cl)[N+](=O)[O-])cc1	1	26*	-25	0	-2	-14
CCCCCCc1nc2ccccc2c(=O)n1NC(=O)c1c(O)c2cccc3c2n(c1=O)CC3	2	12	-13	-6	4	17
CCCCCCOc1ccc(-c2ccc(C#N)cn2)cc1	10	-3	9	8	16	0
CCOC(=O)C1=C(C)C(c2ccccc2OC)NC(=S)N1 (stereo not drawn)	-2	-4	7	6	-3	14
CC1CCN(c2ccccc2N)CC1	12	6	-8	-10	9	2
CCN(CC)c1ccc2cc(-c3nnc(-c4ccccc4)o3)c(=O)oc2c1	0	-4	4	-18	141*[fluorescence artefact?]	-98
N#C/C(C(=O)N1CCOCC1)=C1/SC(Cc2ccccc2)C(=O)N1c1ccccc1 (stereo not drawn)	8	-1	-2	8	44*	-10
O=C1CN(C(=O)COC(=O)c2ccccc2NC(=O)c2ccco2)c2ccccc2N1	-1	-4	-1	-9	-1	-5
CCN(CC)c1ccc(/C=C(/C#N)c2nc3ccccc3[nH]2)c(OC(C)C)c1	11	2	-4	-75	136*[fluorescence artefact?]	-198
O=C1c2cccc3c(N4CCCCC4)ccc(c23)C(=O)N1CCO	-5	8	-3	-30	118*[fluorescence artefact?]	-141
c1ccc(CC2CCN(C3=Nc4cccc5cccc3c45)CC2)cc1	-2	-16	16	-12	42*	-51
Cc1csc(SCC(=O)NCc2cccs2)n1	-4	-3	1	-3	8	-3
Cc1ccc(CNc2ccc3c(c2)OCO3)c(C)c1	1	16	-16	-11	90*[fluorescence artefact?]	-36
